Consider 97 molecules from ChEMBL document CHEMBL4513216, “Probing the Open Global Health Chemical Diversity Library for Multistage-Active Starting Points for Next-Generation Antimalarials” (ACS Infect Dis, 2020).

A short description of this data set: Toxicity liver stage against HepG2, at 10uM. It counts as cell-based. As to conditions: human, HepG2-A16-CD81EGFP cells; read-out: INHIBITION
Set-up: test concentration 10 uM, cell line HepG2-A16-CD81EGFP. The method in brief:
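Uninfected HepG2-A16-CD81EGFP cells, 3 × 10^3 per well, 1536-well, plated on prespotted compound at 10 μM final, parasite-free screening media added to match infected plates; puromycin 10 μM positive, DMSO 0.5% negative; run in parallel with 48 h PbLuc assay at 37 °C, 5% CO2; viability by CellTiter-Glo luminescence, normalized to controls.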
For the molecule `O=C(CSCc1ccncc1)NCc1csc(Br)c1`, the cytotoxicity at 10 µM was -6.57%. For the molecule `COC1COC2(CCN(Cc3ccc(Cl)cc3)CC2)C1` (configuration not stated), the cytotoxicity at 10 µM was found to be 2.2%. In the case of `Cc1nc(-c2ccsc2)ccc1C(=O)N(C)CC1CC1`, the cytotoxicity at 10 µM is 2.83%.

For `CC(C)CC(NC(=O)c1cccc(F)c1F)C(=O)Nc1cc[nH]n1` (configuration not stated), the cytotoxicity at 10 µM was -7.82%. As to `Cn1ncc2c1C(COCC1CC1)CN(CC1CC1)C2` (configuration not stated), the cytotoxicity at 10 µM is -78.5%.

With `Cc1nc(C)n(CC2CN(CCOc3ccccc3C#N)CCO2)n1` (configuration not stated), the cytotoxicity at 10 µM was -7.45%. To `CCc1cccc(-n2nnc(C(=O)O)c2-c2ccncc2)c1` belongs 7.77%; to `Cc1nc(O)cc(C2CCCN2CCO)n1` (configuration not stated), -14.5%. Take `CC(C)Cc1nc(OCC(=O)O)c(C#N)c2c1CCC2`: the cytotoxicity at 10 µM was -5.93%. As to `Cc1cnn(C2CCCN(C(=O)c3ccc(Cn4ccnc4)cc3)C2)c1` (configuration not stated), the cytotoxicity at 10 µM came to 2.54%.

Consider `CCN(C)S(=O)(=O)N1CCCC(c2nc(-c3ccccc3)c[nH]2)C1` (configuration not stated), for which the cytotoxicity at 10 µM is -8.02%. For `CN(C(=O)CC1=CCCCC1)C1CCCN(CCc2ccccc2)C1` (configuration not stated), the cytotoxicity at 10 µM was 7.23%. As to `CCc1ccc(-c2nn3c(nc2=O)-c2ccccc2NC3C(=O)O)cc1` (configuration not stated), the cytotoxicity at 10 µM was found to be 11.2%.

Take `CCn1ccnc1CN1CCCN(C(=O)Cc2ccc(C)cc2)CC1`: the cytotoxicity at 10 µM was -7.29%. The figure for `CC[C@H]1CN(C(=O)c2cccc(-n3cnnc3)n2)CC[C@@]1(C)O` is 3.66%; for `CN(CC1(O)CCN(c2ccccn2)C1)C(=O)Cc1ccsc1` (configuration not stated) it is -11.7%. The figure for `CC(C)(C)[S+]([O-])CCNC(=O)c1csc(NC2CC2)n1` (configuration not stated) is 13.4%; for `COCCOc1ccc(-c2noc([C@@H]3CCCN3C3CCC3)n2)cn1` it is -4.26%; for `O=C(N1CCCC1)N1Cc2nccn2CC(CN2CCCC2)C1` (configuration not stated) it is 1.52%. The figure for `Nc1cc2c(nn1)CCN(C(=O)c1cccc3c1OCCO3)C2` is -8.72%. With `CCCNC(=O)C1CCN(CC2(O)CCC(C)CC2)CC1` (configuration not stated), the cytotoxicity at 10 µM amounted to 4.55%.

Consider `c1cc(CN2Cc3nnn(CC4CC4)c3C(COCC3CC3)C2)co1` (configuration not stated), for which the cytotoxicity at 10 µM was -0.336%. Regarding `CN(CCCc1cnn(C)c1)c1nccc(-c2cc(C(=O)O)ccn2)n1`, the cytotoxicity at 10 µM was -3.29%. Take `CC(O)CN1CCN(CCOCC(F)(F)F)CC1` (configuration not stated): the cytotoxicity at 10 µM was -3.51%.

Consider `c1ccc(-c2cc(CN3CCCCCC3c3ccco3)on2)nc1` (configuration not stated), for which the cytotoxicity at 10 µM is -6.19%. Consider `O=S(=O)(c1ccccc1)N1CCN(Cc2ccc(F)cc2Br)CC1`, for which the cytotoxicity at 10 µM was -2.57%. To `O=C(CCNS(=O)(=O)c1ccccc1F)NCc1ccoc1` belongs -16.5%. Consider `CSC1(CNC(=O)CCc2ccc(Cl)s2)CCOCC1`, for which the cytotoxicity at 10 µM amounted to 6.45%. For the molecule `CCc1nc(C2CCCN2C(=O)c2ccc3c(c2)nc(C)n3C)no1` (configuration not stated), the cytotoxicity at 10 µM was 3.54%.

Take `CCC(=O)c1cccc(S(=O)(=O)NC(C)C#N)c1` (configuration not stated): the cytotoxicity at 10 µM came out at 3.73%. To `COc1cc(N2CC[C@@H]3O[C@@H](c4ccncn4)C[C@H]3C2)ncn1` belongs 12.6%; to `Cc1cc(CNc2ccccc2Cl)no1`, -7.77%. With `O=C(NCc1ccc(C(=O)N2CCCC2)cc1)c1cn2c(n1)CNCC2`, the cytotoxicity at 10 µM was -10.2%.

As for `Cc1nnc2n1CCN(C(=O)CN1C(=O)CSc3ccccc31)C2`, the cytotoxicity at 10 µM was 0.442%. For the molecule `CN(Cc1ccc(-n2cccn2)cc1)Cc1cnc(N(C)C)nc1`, the cytotoxicity at 10 µM was -1.28%. To `Cc1nc(CO[C@@H]2CN(Cc3cccs3)[C@@H]3COC[C@@H]32)cs1` belongs -0.646%; to `CCc1[nH]n(C)c(=N)c1-c1ccc2c(c1)OCO2`, -45.1%. For `Cc1nc(N2CCCC2)nc2c1CN(C(=O)NC(C)C)CC2`, the cytotoxicity at 10 µM stood at 2.94%. The figure for `O=C(O)C(c1ccc2c(c1)OCCO2)N1CCC(N2CCOCC2)CC1` (configuration not stated) is -0.809%.

As to `CC(C)(C)C(=O)NCc1cnn2ccccc12`, the cytotoxicity at 10 µM was -10.6%. In the case of `COCCNC(=O)Cn1c(C)cc2nc(SC)n(CC(C)C)c(=O)c21`, the cytotoxicity at 10 µM was -14.6%.

With `CCn1cc(Cl)c(C(=O)NCCCO)n1`, the cytotoxicity at 10 µM came to 6.42%. To `Cc1nn(C)c(Cl)c1C1CCCN1Cc1cccc(C(N)=O)c1` (configuration not stated) belongs -6.22%. The figure for `O=C(NC1CC1)N1C[C@H]2CN(c3ccccc3)C(=O)[C@H]2C1` is -1.13%; for `O=C1NC2(CCCN(C(=O)CCn3cncn3)C2)Oc2ccccc21` (configuration not stated) it is 3.08%. Take `COc1cccc(OCCc2cncc(C(N)=O)c2)c1`: the cytotoxicity at 10 µM was -135%. To `CN(Cc1cnn(-c2ccccc2)n1)C1CCCN(c2cccnn2)C1` (configuration not stated) belongs -9.83%; to `Cc1nc(C)c(C(=O)N2CCC(Nc3cccnc3)CC2)s1`, -6.75%.

In the case of `CC(C)N1CCCC(C(=O)N2CCN(c3nsc4ccccc34)CC2)C1` (configuration not stated), the cytotoxicity at 10 µM was 2.81%.

As to `CN(Cc1ncc(-c2ccccc2)o1)C1CCCN(c2cccnn2)C1` (configuration not stated), the cytotoxicity at 10 µM was -29.1%.

Consider `COc1ccc(Oc2ncccc2NC(=O)N2CCOCC2C)cc1` (configuration not stated), for which the cytotoxicity at 10 µM was -2.43%. To `Cc1cc(C(C)(O)CNC(=O)CCOCC(C)C)c(C)o1` (configuration not stated) belongs 3.94%; to `Cc1noc(C)c1CN(C)C(=O)CCn1c(=O)n(C)c2ccccc21`, -6.67%; to `Nc1ccc(C(=O)N2CCCC(C(=O)CCc3ccccc3)C2)cn1` (configuration not stated), -7.98%. To `CCCN1CCCC2(CCN(S(=O)(=O)c3cc(C)nn3CC)C2)C1=O` (configuration not stated) belongs 4.82%; to `c1cncc(COCC2CN(Cc3ccco3)Cc3nccn3C2)c1` (configuration not stated), -157%; to `CC(C)CCc1n[nH]c(C(=O)O)c1Br`, -3.09%. To `CC(C)c1cnc(CN2C(=O)CC3(CCSC3)C2=O)o1` (configuration not stated) belongs 17.2%; to `CC(=O)N1[C@H](Cn2cncn2)C[C@@H]2CN(c3ncc(F)cn3)CC[C@@H]21`, -5.09%; to `Cc1cccc(N2CCC3(CCCN(C(=O)c4cccnc4)C3)C2)n1` (configuration not stated), 0.677%. Take `O=C(Cc1ccc2c(c1)OCO2)N1CCN(c2ccccc2Cl)C(=O)C1`: the cytotoxicity at 10 µM is -0.874%.

Regarding `O=C(Nc1cccc(CNCc2ccccn2)c1)C1CCCC1`, the cytotoxicity at 10 µM is -7.63%. The figure for `Clc1cccc(-c2noc(CCN3CCN(c4ccncc4)CC3)n2)c1` is 24%. To `O=C(c1cc(C2CCCN(Cc3ccccn3)C2)no1)N1CCCC1` (configuration not stated) belongs -18.9%; to `Cc1ccc(N(C)Cc2nnnn2C2CC2)c(C)c1`, 8.81%; to `CCN1CCC2(CC1)OCCN2C(=O)c1ccc(OC)c(Cl)c1`, 9.55%. To `CN(Cc1c(F)cccc1Cl)C(=O)CN(C)C1CCc2ccccc21` (configuration not stated) belongs 11.3%. `COc1cc(Oc2ccc(C(F)(F)F)cn2)ccc1CN1CCCC1`: the cytotoxicity at 10 µM is 51.5%. The figure for `Cc1ncc(CN2CCCC(c3nc4ccccc4n3C(C)C)C2)s1` (configuration not stated) is -24.9%; for `c1nc2c(c(NCCCn3cncn3)n1)CCN(CC1CCOC1)CC2` (configuration not stated) it is -10.6%; for `Cc1nnc(NCCn2nc(C)c(Cl)c2C)o1` it is 1.91%. As to `Cc1ccc(C(F)(F)F)cc1NCC(=O)Nc1c(C)nn(C)c1C`, the cytotoxicity at 10 µM is -1.86%. On to `O=C([C@@H]1Cc2[nH]cnc2CN1C(=O)NC1CCCCC1)N1CCCC1`, for which the cytotoxicity at 10 µM came to 6.06%.

For `O=C1CCC2(CCOC2)CN1Cc1nncn1CCc1ccccc1` (configuration not stated), the cytotoxicity at 10 µM is -0.506%. To `O=C(Cc1cccs1)Nc1cnn(C2CCOC2)c1` (configuration not stated) belongs -7.86%; to `COc1ncc(-c2nccn2-c2ccccc2CN2CCOCC2)cn1`, 3.31%; to `CCN(CC1CCCO1)C(=O)NCCNC(=O)c1ccccc1F` (configuration not stated), 5.63%. As for `O=S(=O)(N1CCOCC1)N1CCc2sccc2C1`, the cytotoxicity at 10 µM is -92.3%. With `CN1CCC2(Cc3ccccc3NC2=O)C1` (configuration not stated), the cytotoxicity at 10 µM is 9.82%. To `O=C(Cn1nc2ccccc2n1)N1CCCC(O)(CN2CCCC2)C1` (configuration not stated) belongs -10.4%; to `Oc1ccc(-c2c(-c3ccccc3)ncn2C2CCNC2)cc1` (configuration not stated), -45.3%. On to `CCc1ocnc1C(=O)N1CCCC1c1noc(C)n1` (configuration not stated), for which the cytotoxicity at 10 µM was -8.77%. The figure for `CCn1ncc2c1C(COCC1CC1)N(Cc1c(C)noc1C)CC2` (configuration not stated) is 12.3%.

On to `N#Cc1cc(F)ccc1NCc1ccc(Cn2cncn2)cc1`, for which the cytotoxicity at 10 µM was determined as 8.75%. As to `CN(Cc1nnc(C2CC2)n1C)C1CCN(Cc2ccccc2)C1` (configuration not stated), the cytotoxicity at 10 µM is -4.45%. The figure for `Cc1cccc2c1nc1n2[C@@H](CNC(=O)NC(C)C)COC1` is 0.0962%; for `O=C(NCc1cccnc1)N1CCc2ncnc(NC3CC3)c2CC1` it is -107%; for `Cc1csc(N2CCN(C(=O)CCc3ccccn3)CC2)n1` it is -4.27%. On to `Cc1ccccc1CC(=O)N1CCOCC1c1c(C)n[nH]c1C` (configuration not stated), for which the cytotoxicity at 10 µM is -5.6%. The figure for `COc1cccc([S+]([O-])CC(=O)NCc2cc(F)cc(F)c2)c1` (configuration not stated) is -0.491%; for `CC(C)(C)CN1CCN2C(=O)N(C3CCCCC3)C[C@H]2C1` it is 4.91%. `CN(C)C(=O)N1Cc2ccccc2C2(CCN(C3CCOCC3)CC2)C1`: the cytotoxicity at 10 µM is 7.21%. The figure for `CC(C)C(NC(=O)Cn1ccc(=O)n(C)c1=O)c1ccc(F)cc1` (configuration not stated) is -9.9%; for `Cc1ccsc1-c1nnc(C2CCN(Cc3ccc(F)cc3)CC2)o1` it is 4.58%; for `CCc1cnc2c(c1Nc1ccccc1OC)c(=O)n(C)c(=O)n2C` it is 6.87%. To `O=C(NCC(F)F)c1ccc(S(=O)(=O)NCCc2ccncc2)cc1` belongs -7.88%; to `COCCNC(=O)c1c(-n2cnnn2)sc2c1CCCC2`, 3.51%.
